We go through seven compounds from ChEMBL document CHEMBL3745686 (Eur J Med Chem, 2016).

Activity calls are given as the source filed them. The rule behind the calls is not given here.

For data set [1], the system named is Plasma. The data set can be described thus: Drug level in rat plasma treated with P'1,P'4-di-(2 methylthio-5'-adenosine) P'1,P'4-dithio-P'2,P'3-chloromethylenetetraphosphate, sodium salt at 50 uM after 77 hrs by HPLC analysis. Format: ADME, cell-free. The method, boiled down: (§1)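 Frozen pooled heparinised rat or human plasma, thawed and warmed 5 min at 37 °C, spiked to 50 μM final compound (from 10 mM saline stock), held at 37 °C up to 77 h; heat-denatured plasma as chemical control; aliquots quenched with MeCN, ultrafiltered, dried, redissolved in pH 8.5 phosphate/EDTA; isocratic RP-HPLC, 273 nm; metabolites confirmed by reference compounds and LCMS; peak areas internally normalised.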

The subject of data set [2] is Plasma. Briefly: Drug level in human plasma treated with P'1,P'4-di-(2 methylthio-5'-adenosine) P'1,P'4-dithio-P'2,P'3-chloromethylenetetraphosphate, sodium salt at 50 uM after 77 hrs by HPLC analysis. Format: ADME, cell-free. The method, boiled down:
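Pooled heparinized human plasma, prewarmed 5 min at 37 °C, was spiked to 50 μM final from a saline stock and incubated at 37 °C. Aliquots were MeCN-precipitated, ultrafiltered (10K), dried, reconstituted in phosphate/EDTA pH 8.5, and run on C18 HPLC (isocratic 20% methanol, 50 mM phosphate pH 8.4, 10 mM EDTA, UV 273 nm). Diastereomer peak areas were internally normalized, with heat-denatured plasma and blank controls.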

Data set [3] in a line: Anti-aggregatory activity in human platelet rich plasma assessed as inhibition of 20 uM ADP-induced platelet aggregation by optical aggregometric analysis. Format: functional, cell-free.
In data set [4] the target is T1, P2X purinoceptor 1 (Homo sapiens) (UniProt P51575).
T1 sequence (whole entry): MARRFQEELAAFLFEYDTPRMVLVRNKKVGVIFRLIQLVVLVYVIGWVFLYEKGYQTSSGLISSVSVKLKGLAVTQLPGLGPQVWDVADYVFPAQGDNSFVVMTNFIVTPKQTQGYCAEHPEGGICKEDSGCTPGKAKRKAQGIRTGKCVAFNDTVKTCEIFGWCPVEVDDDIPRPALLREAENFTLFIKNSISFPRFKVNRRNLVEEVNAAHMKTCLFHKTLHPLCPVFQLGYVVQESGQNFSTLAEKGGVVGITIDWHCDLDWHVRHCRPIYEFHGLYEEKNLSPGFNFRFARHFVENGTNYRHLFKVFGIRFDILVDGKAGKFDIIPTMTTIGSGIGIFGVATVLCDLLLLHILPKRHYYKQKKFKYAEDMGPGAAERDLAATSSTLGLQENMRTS
The data set can be described thus: Agonist activity at human platelet P2X1 receptor assessed as increase in cytosolic calcium level at 1 uM by […] staining based flow cytometric analysis relative to beta,gamma-CH2-ATP. In outline: (§2)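 Stimulus was extracellular Ca2+ uptake on 1 μM test compound (P2X1, scaled to 20 μM β,γ-CH2-ATP as 100%, selective P2Y1 inhibitor control), or 3 μM ADP (P2Y1 antagonism; omitted for agonism).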

The target in data set [5] is T2, P2Y purinoceptor 12 (Homo sapiens, UniProt Q9H244). The data set can be described thus: Agonist activity at human platelet P2Y12 receptor assessed as decrease in intra-platelet phosphorylated VASP by flow cytometric analysis.
T2 sequence (Q9H244 whole entry): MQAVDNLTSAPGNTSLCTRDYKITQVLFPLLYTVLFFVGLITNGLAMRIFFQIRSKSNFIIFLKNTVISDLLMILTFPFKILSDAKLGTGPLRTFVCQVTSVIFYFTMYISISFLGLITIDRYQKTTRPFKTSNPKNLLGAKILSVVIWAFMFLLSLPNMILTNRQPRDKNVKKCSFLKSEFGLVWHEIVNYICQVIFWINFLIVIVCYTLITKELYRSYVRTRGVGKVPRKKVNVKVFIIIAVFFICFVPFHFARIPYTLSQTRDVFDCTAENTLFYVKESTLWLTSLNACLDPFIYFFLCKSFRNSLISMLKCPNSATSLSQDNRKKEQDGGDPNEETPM
For data set [6], the target named is T3, P2Y purinoceptor 1 (Homo sapiens, UniProt P47900). The data set can be described thus: Antagonist activity at human platelet P2Y1 receptor assessed as inhibition of ADP-induced increase in cytosolic calcium level by FLUO-4 staining based flow cytometric analysis. Format: functional. In outline: as §2
T3 sequence (P47900 whole entry): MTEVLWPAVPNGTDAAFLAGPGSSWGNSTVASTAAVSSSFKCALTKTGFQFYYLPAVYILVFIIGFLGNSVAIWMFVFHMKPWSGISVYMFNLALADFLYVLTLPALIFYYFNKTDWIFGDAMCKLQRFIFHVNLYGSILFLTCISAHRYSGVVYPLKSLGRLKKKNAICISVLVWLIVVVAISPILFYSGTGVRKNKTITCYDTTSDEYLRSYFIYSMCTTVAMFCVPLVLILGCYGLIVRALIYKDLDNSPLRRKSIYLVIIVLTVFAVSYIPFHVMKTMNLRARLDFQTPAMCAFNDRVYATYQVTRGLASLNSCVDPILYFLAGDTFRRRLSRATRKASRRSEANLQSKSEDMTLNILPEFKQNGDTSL
The nature of data set [7]: Anti-aggregatory activity in human platelet rich plasma assessed as inhibition of 20 uM ADP-induced platelet aggregation preincubated for 15 mins by optical aggregometric analysis. Format: functional, cell-free.
The test system of data set [8] is Platelet. The data set can be described thus: Anti-aggregatory activity in human platelet rich plasma assessed as inhibition of ADP-induced platelet shape change. Format: functional, cell-free.
The target of data set [9] is T3, P2Y purinoceptor 1. The data set can be described thus: Agonist activity at human platelet P2Y1 receptor assessed as increase in cytosolic calcium level by FLUO-4 staining based flow cytometric analysis. Format: functional. The method, boiled down:
as §2

For data set [10], the target named is T2, P2Y purinoceptor 12. The data set can be described thus: Antagonist activity at human platelet P2Y12 receptor assessed as inhibition of ADP-mediated decrease in intra-platelet phosphorylated VASP by flow cytometric analysis.
For data set [11], the system named is Platelet. The data set can be described thus: Ratio of IC50 for inhibition of 20 uM ADP-induced human platelet aggregation for inhibition of 20 uM ADP-induced human platelet aggregation preincubated for 15 mins. Type of data set: functional.
Data set [12] has as its system Plasma. The data set can be described thus: Half life in rat plasma at 50 uM measured at 1 to 4 hrs. Type of data set: ADME, cell-free.
A short description of data set [13]: Anti-aggregatory activity in human platelet rich plasma assessed as inhibition of 20 uM ADP-induced P-selectin expression by fluorescence assay. Format: functional, cell-free.
The test system of data set [14] is Platelet. Briefly: Anti-aggregatory activity in ADP-induced human platelet rich plasma assessed as P-selectin expression at 10 nM preincubated for 30 mins followed by 100 fold dilution by fluorescence assay. Type of data set: functional. In outline: (§3)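 Human PRP from aspirin/NSAID-free donors in 3.2% citrate; platelets pre-incubated 30 min with 10 nM compound, then diluted 100-fold in platelet-poor plasma with or without 10 nM compound, stimulated with ADP; surface activated GPIIb-IIIa and P-selectin read as mean fluorescence intensity; means ± SEM of 3 experiments.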

For data set [15], the system named is Plasma. The data set can be described thus: Metabolic stability in rat plasma assessed as first order elimination rate constant at 50 uM measured at 1 to 4 hrs. Format: ADME, cell-free.
The subject of data set [16] is Plasma. The data set can be described thus: Metabolic stability in human plasma assessed as first order elimination rate constant at 50 uM measured at 1 to 4 hrs. Format: ADME, cell-free.
In data set [17] the test system is Plasma. Briefly: Drug metabolism in human plasma assessed as MeSAdo formation at 50 uM after 77 hrs by HPLC analysis. Type of data set: ADME, cell-free. The method, boiled down:
as §1

The nature of data set [18]: Anti-aggregatory activity in human platelet rich plasma assessed as inhibition of 20 uM ADP-induced platelet surface activated GP2b-3a expression by fluorescence assay. Format: functional, cell-free.
Data set [19] has as its system Plasma. The data set can be described thus: Drug metabolism in rat plasma assessed as MeSAdo formation at 50 uM after 77 hrs by HPLC analysis. Format: ADME, cell-free. The method, boiled down:
as §1

For data set [20], the system named is Plasma. Briefly: Half life in human plasma at 50 uM measured at 1 to 4 hrs. Type of data set: ADME, cell-free.
The nature of data set [21]: Chemical stability in heat denaturated plasma (unknown origin). Format: ADME, cell-free. The method, boiled down: as §1
The subject of data set [22] is Plasma. The data set can be described thus: Drugmetabolism in human plasma assessed as MeSAMP(S) formation at 50 uM after 77 hrs by HPLC analysis. Type of data set: ADME, cell-free. The method, boiled down:
as §1

The test system of data set [23] is Plasma. Briefly: Metabolic stability in fresh rat plasma assessed as compound degradation at 50 uM after 24 hrs by HPLC analysis. Format: ADME, cell-free.
In data set [24] the test system is Platelet. The data set can be described thus: Anti-aggregatory activity in ADP-induced human platelet rich plasma assessed as platelet surface activated GP2b-3a expression at 10 nM preincubated for 30 mins followed by 100 fold dilution by fluorescence assay. Type of data set: functional. In outline: as §3
In data set [25] the test system is Plasma. Briefly: Drug metabolism in rat plasma assessed as MeSAMP(S) formation at 50 uM after 77 hrs by HPLC analysis. Type of data set: ADME, cell-free. The method, boiled down: as §1
Data set [26] has as its target P2Y purinoceptor 2 (Homo sapiens) (UniProt P41231). The data set can be described thus: Effect on human P2Y2 receptor.
The subject of data set [27] is Platelet. The data set can be described thus: Anti-aggregatory activity in human platelet rich plasma assessed as inhibition of 20 uM ADP-induced platelet aggregation at 25 nM preincubated for 15 mins followed by ADP addition measured every 11 secs for 6 mins by 96-well microplate method. Format: functional, cell-free.
For data set [28], the system named is Platelet. Briefly: Anti-aggregatory activity in human platelet rich plasma assessed as inhibition of ADP-induced primary and secondary platelet aggregation preincubated for 15 mins followed by ADP addition and 10 secs shaking measured every 27 secs with 10 secs shaking by 96-well microplate method. Format: functional, cell-free. In outline: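 PRP incubated with compound 15 min at 37 °C, aggregation started with 5 μM ADP and 10 s shaking; absorbance at 580 nm read every 27 s with 10 s shaking between reads; 100% set by platelet-poor plasma, 0% by PRP.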

For data set [29], the target named is P2Y purinoceptor 6 (Homo sapiens) (UniProt Q15077). The data set can be described thus: Effect on human P2Y6 receptor.
Chain of P2Y purinoceptor 6 (Homo sapiens) (Q15077 whole entry): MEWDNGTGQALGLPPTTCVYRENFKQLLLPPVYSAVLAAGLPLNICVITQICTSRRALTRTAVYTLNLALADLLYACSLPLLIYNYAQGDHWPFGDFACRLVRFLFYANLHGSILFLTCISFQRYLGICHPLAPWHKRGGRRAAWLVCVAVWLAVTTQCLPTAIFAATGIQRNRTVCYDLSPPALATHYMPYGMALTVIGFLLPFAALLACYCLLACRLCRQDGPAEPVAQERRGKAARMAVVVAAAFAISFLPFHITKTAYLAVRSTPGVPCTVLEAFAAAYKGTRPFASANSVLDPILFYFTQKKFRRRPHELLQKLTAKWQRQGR
The subject of data set [30] is Platelet. Briefly: Anti-aggregatory activity in human platelet rich plasma assessed as inhibition of 20 uM ADP-induced platelet aggregation at 100 nM preincubated for 15 mins followed by ADP addition measured every 11 secs for 6 mins by 96-well microplate method. Type of data set: functional, cell-free.
The target in data set [31] is P2Y purinoceptor 4 (Homo sapiens) (UniProt P51582). Briefly: Effect on human P2Y4 receptor.
Chain of P2Y purinoceptor 4 (Homo sapiens) (P51582 whole entry): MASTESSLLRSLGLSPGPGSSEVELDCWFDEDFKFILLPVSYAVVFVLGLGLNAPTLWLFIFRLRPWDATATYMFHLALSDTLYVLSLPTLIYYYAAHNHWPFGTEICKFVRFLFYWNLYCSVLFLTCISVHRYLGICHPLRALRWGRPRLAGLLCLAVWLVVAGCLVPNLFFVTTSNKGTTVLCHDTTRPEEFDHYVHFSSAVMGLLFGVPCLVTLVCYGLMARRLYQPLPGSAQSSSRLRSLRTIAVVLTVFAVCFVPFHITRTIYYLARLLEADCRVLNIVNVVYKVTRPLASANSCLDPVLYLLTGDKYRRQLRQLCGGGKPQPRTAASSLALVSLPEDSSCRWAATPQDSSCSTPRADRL
Data set [32] in a line: Half life in rat plasma. Type of data set: ADME, cell-free.
The nature of data set [33]: Half life in human plasma at 0.7 uM. Format: ADME, cell-free.

Chain of P2Y purinoceptor 2 (Homo sapiens) (P41231 whole entry): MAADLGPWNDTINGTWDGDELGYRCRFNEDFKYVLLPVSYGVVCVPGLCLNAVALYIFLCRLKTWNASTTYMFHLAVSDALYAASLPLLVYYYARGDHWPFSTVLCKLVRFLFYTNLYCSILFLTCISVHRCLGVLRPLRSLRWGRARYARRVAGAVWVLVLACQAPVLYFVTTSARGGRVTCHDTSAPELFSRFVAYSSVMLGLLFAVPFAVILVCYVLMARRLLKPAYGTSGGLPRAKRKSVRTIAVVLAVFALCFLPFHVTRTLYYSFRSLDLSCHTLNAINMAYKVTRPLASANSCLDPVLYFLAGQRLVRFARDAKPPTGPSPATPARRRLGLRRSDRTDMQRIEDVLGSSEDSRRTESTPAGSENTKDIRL

Consider `CSc1nc(N)c2ncn([C@@H]3O[C@H](CO)[C@@H](O)[C@H]3O)c2n1`, for which the Drug metabolism entry in the data set with Plasma [1] and in the data set with Plasma [2] was “metabolite_detected” throughout.

For the compound `CSc1nc(N)c2ncn([C@@H]3O[C@H](COP(O)(O)=S)[C@@H](O)[C@H]3O)c2n1`, the Drug metabolism result with Plasma [1] was “metabolite_detected”.

Take `Nc1nc(Br)nc2c1ncn2[C@@H]1O[C@H](COP(=O)(S)OP(=O)(O)C(Cl)P(=O)(O)OP(=O)(S)OC[C@H]2O[C@@H](n3cnc4c(N)nc(Br)nc43)[C@H](O)[C@@H]2O)[C@@H](O)[C@H]1O` (mixture of isomers): the 50% inhibitory concentration (IC50) was determined as 6220 nM in [3], 2240 nM on P2Y purinoceptor 1 [6], 4520 nM in [7] and 340 nM on P2Y purinoceptor 12 [10]. Besides, in data set [4], the Activity came to 1.8%. Moreover, the result at P2Y purinoceptor 12 [5] and on P2Y purinoceptor 1 [9] was inactive. The inhibition entry in the data set with Platelet [8] is “Active”.

As to `CSc1nc(N)c2ncn([C@@H]3O[C@H](COP(=O)([S-])OP(=O)([O-])C(Cl)P(=O)([O-])OP(=O)([S-])OC[C@H]4O[C@@H](n5cnc6c(N)nc(SC)nc65)[C@H](O)[C@@H]4O)[C@@H](O)[C@H]3O)c2n1.[Na+].[Na+].[Na+].[Na+]` (mixture of isomers), the “Ratio IC50” value in the data set on Platelet [11] was 50. Besides, the IC50 in data set [3] is 2560 nM; in data set [13], 0.6 nM; on P2Y purinoceptor 1 [6], 2150 nM; in [18], 1.1 nM; in [7] it was 63.6 nM; on P2Y purinoceptor 12 [10], 220 nM. For the same compound, the figures for the t1/2 with Plasma [12] and in the data set on Plasma [20] were 284 min and 1880 min, respectively. The Activity with Platelet [14] and in the data set on Platelet [24] was 80% each time. Besides, the results for the Kel in the data set on Plasma [15] and in the data set on Plasma [16] were 0.147 h⁻¹ and 0.0221 h⁻¹, respectively. In addition, the Drug metabolism entry in the data set on Plasma [17], in the data set with Plasma [19] and with Plasma [25] was “metabolite_detected” throughout. The Stability result (in [21]; in the data set with Plasma [22]; in the data set on Plasma [23]) was “Stable” throughout.

Regarding `CCSc1nc(N)c2ncn([C@@H]3O[C@H](COP(=O)([S-])OP(=O)([O-])C(Cl)P(=O)([O-])OP(=O)([S-])OC[C@H]4O[C@@H](n5cnc6c(N)nc(SCC)nc65)[C@H](O)[C@@H]4O)[C@@H](O)[C@H]3O)c2n1.[Na+].[Na+].[Na+].[Na+]` (mixture of isomers), the “Ratio IC50” value with Platelet [11] amounted to 50. The IC50 in [3] was 3320 nM; at P2Y purinoceptor 1 [6], 9600 nM; in data set [7], 54.3 nM; at P2Y purinoceptor 12 [10], 140 nM. Further, in [4], the Activity came to 23.8%. In addition, the result at P2Y purinoceptor 12 [5] and on P2Y purinoceptor 1 [9] was inactive. Further, in the data set with Platelet [8], the inhibition result was “Active”.

On to `CSc1nc(N)c2ncn([C@@H]3O[C@H](COP(=O)(S)OP(=O)(O)C(Cl)P(=O)(O)OP(=O)(S)OC[C@H]4O[C@@H](n5cnc6c(N)nc(SC)nc65)[C@H](O)[C@@H]4O)[C@@H](O)[C@H]3O)c2n1` (mixture of isomers), for which the result (in data set [26]; at P2Y purinoceptor 12 [5]; at P2Y purinoceptor 1 [9]; in data set [29]; in data set [31]) was inactive. The inhibition result with Platelet [27], in the data set on Platelet [8] and in the data set on Platelet [30] was “Active” throughout. Besides, the Activity in data set [4] turned out to be 0.24%. Besides, the inhibition entry in the data set with Platelet [28] was “Dose-dependent effect”.

The compound `Nc1ncnc2c1ncn2[C@@H]1O[C@H](COP(=O)(O)OP(=O)(O)OP(=O)(O)OP(=O)(O)OC[C@H]2O[C@@H](n3cnc4c(N)ncnc43)[C@H](O)[C@@H]2O)[C@@H](O)[C@H]1O` [DIADENOSINE TETRAPHOSPHATE] came in with a half-life in data set [32] of 2.99 min. In addition, in [4], the Activity was found to be 198%. The compound further returned a half-life at 0.7 µM in [33] of 2 min.
